From ChEMBL document CHEMBL4219101, “Discovery of 18β-glycyrrhetinic acid conjugated aminobenzothiazole derivatives as Hsp90-Cdc37 interaction disruptors that inhibit cell migration and reverse drug resistance” (Bioorg Med Chem, 2018)
Activity calls are given as the source filed them. The rule behind the calls is not given here.

Legend:
[1] = system: A549; assay: Induction of apoptosis in human A549 cells assessed as upregulation of cleaved caspase-3 protein expression after 24 hrs by Western blot analysis; format: functional, cell-based
How it was run: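 A549 cells exposed to 5 and 10 µM for 24 h. Lysates cleared at 20000g, protein quantified by BCA and equal amounts run on 12% SDS-PAGE, then transferred to PVDF. Blocked in 5% skim milk in TBST. Probed overnight at 4 °C with antibodies to Bcl-2, Bax, caspase-9, caspase-3 and β-actin (loading reference). Chemiluminescent detection. Three independent experiments.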

[2] = system: A549; assay: Induction of apoptosis in human A549 cells after 24 hrs by Annexin-V FITC/propidium iodide staining based flow cytometry
[3] = system: MCF7; assay: Antiproliferative activity against human MCF7 cells after 48 hrs by MTT assay; format: functional, cell-based; conditions: MCF7, 48 h
How it was run: (§1)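 Cells in log phase seeded at about 1.0 × 10^5 cells/mL in 96-well plates, left 12 h at 37 °C, 5% CO2. Compounds dissolved in DMSO, added at 2.5, 5, 10, 20 and 50 µM, 48 h exposure. Absorbance read at 570/630 nm dual wavelength. Survival expressed relative to negative control. IC50 by Bliss method (n = 5), tests done in triplicate.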

[4] = system: A549; assay: Inhibition of HSP90/Cdc37 interaction in human A549 cells assessed as suppression cellular migration at 5 to 10 uM after 24 hrs by wound healing assay; format: cell-based
How it was run: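 Scratch wounds made in A549 monolayers, cells then exposed to 5 µM and 10 µM. Wound closure imaged by microscopy at 0 h and 24 h, magnification 200×.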

[5] = Inhibition of His-tagged full-length Hsp90 (unknown origin)/GST-tagged Cdc37M (unknown origin) interaction after 1 hr by HTRF assay; design: species or system Homo sapiens
How it was run: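 TR-FRET in PBS containing 400 mM KF, pH 7.3. His-tagged full-length Hsp90 and GST-Cdc37M, each 250 nM final, incubated with compound for 1 h at 37 °C. Anti-GST-Cryptate and anti-6His-XL665 then added for a further 0.5 h at 37 °C. Excitation 320 nm, emission 665/620 nm, reported as ratio ×10,000. Negative and blank controls run in each assay.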

[6] = Inhibition of HSP90/Cdc37 interaction in human doxorubicin-resistant NCI-H460 cells assessed as reduction in cell proliferation after 48 hrs by MTT assay; conditions: NCI-H460, 48 h; how it was run: as §1
[7] = system: A549; assay: Cell cycle arrest in human A549 cells assessed as accumulation at S phase at 10 uM after 48 hrs by propidium iodide staining-based flow cytometry (reference value: 19.62%); format: functional
[8] = organism: Homo sapiens; assay: Inhibition of HSP90/Cdc37 interaction assessed as reversal of drug resistance by measuring ratio of IC50 for human doxorubicin-resistant NCI-H460 cells to IC50 for human NCI-H460 cells
How it was run: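 Resistance factor is the ratio of IC50 in NCI-H460/DOX cells to IC50 in parental NCI-H460 cells. […] Values are mean ± SD of five separate experiments. Doxorubicin serves as the positive control.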

[9] = system: A549; assay: Inhibition of Hsp90/Cdc37 interaction in human A549 cells assessed as downregulation of Cdc37 in immunoprecipitated HSP90 complex at 5 to 10 uM after 24 hrs by Western blot analysis; format: cell-based
How it was run: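 A549 cells exposed to 5 and 10 µM for 24 h, geldanamycin 10 µM as comparator. Lysis in 20 mM Tris-HCl pH 7.4, 25 mM NaCl, 2 mM DTT, 20 mM Na2MoO4, 0.1% NP-40 and protease inhibitors. 500 µg protein immunoprecipitated overnight at 4 °C with anti-Hsp90 antibody, captured on protein G agarose, washed five times and boiled. Cdc37 and Hsp90 detected by Western blot, with input also blotted.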

[10] = target: Heat shock protein HSP 90-beta/Hsp90 co-chaperone Cdc37 (Homo sapiens) (UniProt P08238+Q16543); assay: Inhibition of HSP90beta/Cdc37 interaction in human A549 cells assessed as upregulation of HSP90beta expression at 5 to 10 uM after 24 hrs by Western blot analysis; format: cell-based
How it was run: (§2)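 A549 cells exposed for 24 h, with geldanamycin as comparator. Whole-cell lysates separated by SDS-PAGE and immunoblotted for the named proteins. β-actin used as reference.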

[11] = system: A549; assay: Induction of apoptosis in human A549 cells assessed as intracellular ROS levels at 5 uM after 24 hrs by FITC-DCF-DA-fluorescence based flow cytometry (reference value: 0.832%); format: functional
How it was run: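 A549 cells exposed to 5 and 10 µM for 24 h, untreated cells as control. Collected, washed with ice-cold PBS and loaded with DCFH-DA in cell-free medium for 20 min at 37 °C in the dark, then washed. Fluorescence measured by flow cytometry at 485 nm excitation and 538 nm emission. Mean ± S.D. of three independent experiments.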

[12] = system: A549; assay: Cell cycle arrest in human A549 cells assessed as accumulation at G2 phase at 5 uM after 48 hrs by propidium iodide staining-based flow cytometry (reference value: 10.22%); format: functional
[13] = system: A549; assay: Induction of apoptosis in human A549 cells assessed as early apoptotic cells at 5 uM after 24 hrs by Annexin-V FITC/propidium iodide staining based flow cytometry (reference value: 0.080%)
[14] = system: A549; assay: Induction of apoptosis in human A549 cells assessed as viable cells at 5 uM after 24 hrs by Annexin-V FITC/propidium iodide staining based flow cytometry (reference value: 97.6%); conditions: A549, 24 h
[15] = system: A549; assay: Induction of apoptosis in human A549 cells assessed as late apoptotic cells at 5 uM after 24 hrs by Annexin-V FITC/propidium iodide staining based flow cytometry (reference value: 0.030%)
[16] = system: A549; assay: Cell cycle arrest in human A549 cells assessed as accumulation at S phase after 48 hrs by propidium iodide staining-based flow cytometry; format: functional
[17] = target: Heat shock protein HSP 90-alpha/Hsp90 co-chaperone Cdc37 (Homo sapiens) (UniProt P07900+Q16543); assay: Inhibition of HSP90alpha/Cdc37 interaction in human A549 cells assessed as upregulation of HSP90alpha expression at 5 to 10 uM after 24 hrs by Western blot analysis; format: cell-based; how it was run: as §2
[18] = system: A549; assay: Induction of apoptosis in human A549 cells assessed as necrotic cells at 10 uM after 24 hrs by Annexin-V FITC/propidium iodide staining based flow cytometry (reference value: 2.32%)
[19] = system: A549; assay: Induction of apoptosis in human A549 cells assessed as early apoptotic cells at 10 uM after 24 hrs by Annexin-V FITC/propidium iodide staining based flow cytometry (reference value: 0.080%)
[20] = system: A549; assay: Cell cycle arrest in human A549 cells assessed as accumulation at G2 phase at 10 uM after 48 hrs by propidium iodide staining-based flow cytometry (reference value: 10.22%); format: functional

Heat shock protein HSP 90-alpha/Hsp90 co-chaperone Cdc37 (Homo sapiens), sequence (Q16543 whole entry, looked up, other chains not shown): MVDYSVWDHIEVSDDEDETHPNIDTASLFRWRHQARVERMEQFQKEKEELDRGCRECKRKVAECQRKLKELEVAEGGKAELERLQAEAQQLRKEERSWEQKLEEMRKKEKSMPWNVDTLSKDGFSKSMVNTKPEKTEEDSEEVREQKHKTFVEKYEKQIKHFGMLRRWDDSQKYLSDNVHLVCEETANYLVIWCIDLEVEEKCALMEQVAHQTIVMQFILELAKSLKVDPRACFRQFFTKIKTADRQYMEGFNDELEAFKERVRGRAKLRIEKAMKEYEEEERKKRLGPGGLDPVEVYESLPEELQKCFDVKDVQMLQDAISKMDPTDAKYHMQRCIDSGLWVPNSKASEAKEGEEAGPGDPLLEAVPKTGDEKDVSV

IC50 [3]: 6.37 µM
IC50 [5]: 0.14 µM
Ratio IC50 [8]: 1.36
inhibition [10]: Active
inhibition [17]: Active
Compound: CCOC(=O)[C@@]1(C)CC[C@]2(C)CC[C@]3(C)C(=CC(=O)[C@@H]4[C@@]5(C)CC[C@H](OC(=O)CCC(=O)Nc6nc7ccc(F)cc7s6)C(C)(C)[C@@H]5CC[C@]43C)[C@@H]2C1
Activity [1]: Dose-dependent effect
Activity [2]: Dose-dependent effect
inhibition [4]: Active
IC50 [6]: 10.1 µM
Activity [7]: 40.35%
inhibition [9]: Active
Activity [11]: 13.6%
Activity [12]: 12.98%
Activity [13]: 8.45%
viability at 5 µM [14]: 85.5%
Activity [15]: 3.84%
Activity [16]: Dose-dependent effect
Activity [18]: 1.15%
Activity [19]: 14%
Activity [20]: 12.51%
